What was measured:
Hepatitis C virus = assay: Antiviral activity against HCV in Huh7 ETcell line at 10 uM assessed by measuring HCV-RNA-derived LUC activity relative to control; type: functional, Hepacivirus hominis
Summary of the method: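 Primary single-concentration screen (10 µM) in Huh7 ET cells carrying an HCV RNA replicon with a stable luciferase reporter. Replicon-derived luciferase activity serves as an indirect measure of HCV RNA and is expressed as % of control.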

Huh-7 [1] = assay: Selectivity index (toxicity/antiviral activity); type: functional
Summary of the method: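 Huh7 ET HCV luciferase replicon cells, single 10 µM primary screen. Index is the ratio of β-actin RNA level (% control) to replicon-derived luciferase activity (% control).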

Huh-7 [2] = assay: Cytotoxicity against Huh7ET cell line containg HCV replicon at 10 uM assessed by measuring the beta-actin RNA level relative to control; type: functional, Homo sapiens
Summary of the method: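 Huh7 ET HCV replicon (luciferase reporter) cells treated at 10 µM in the same primary screen. Cellular β-actin RNA level is used to compute cytotoxicity, expressed as % of control.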

HepG2 [3] = assay: Selectivity index (CC50/EC50) for inhibition of HBV replicative intermediate synthesis in human hepatoblastoma 2.2.15 cells; type: functional
Summary of the method: (§1)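 2.2.15 cells were dosed daily for nine days. CC50 is the neutral red uptake concentration causing a twofold reduction versus untreated cultures. EC50 is from blot hybridization of intracellular replicative intermediates or extracellular virion DNA, by linear regression. Index = CC50/EC50.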

Hepatitis B virus [4] = assay: Inhibition of synthesis of intracellular HBV DNA replicative intermediates in cultured human hepatoblastoma 2.2.15 cells; type: functional, organism-based; conditions: HepG2 2.2.15
Summary of the method: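 2.2.15 cells were dosed daily for nine days and lysed 24 h after day 9. Intracellular HBV DNA replicative intermediates were measured by Southern/dot blot hybridization with ³²P-labelled HBV probes. EC50 and EC90 came from linear regression on combined treated-culture data, with SD from the regression standard error.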

HepG2 [5] = assay: Cytotoxicity against human hepatoblastoma 2.2.15 cells; type: functional
Summary of the method: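 Confluent HBV-producing 2.2.15 cells received compound daily for nine days. Cytotoxicity was read by neutral red dye uptake. CC50 is the concentration giving a twofold drop in uptake from the mean of untreated cultures.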

HepG2 [6] = assay: Selectivity index (CC50/EC50) for inhibition of HBV virion DNA synthesis in human hepatoblastoma 2.2.15 cells; type: functional; summary of the method: as §1
Hepatitis B virus [7] = assay: Inhibition of synthesis of extracellular virion DNA release in cultured human hepatoblastoma 2.2.15 cells; type: functional, organism-based; conditions: HepG2 2.2.15
Summary of the method: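 Confluent 2.2.15 cells were dosed daily for nine days. Culture medium was collected daily, and extracellular virion HBV DNA was assayed on days 0, 3, 6 and 9 by blot hybridization using ³²P-labelled HBV-specific probes. EC50 and EC90 (50%/90% inhibition) came from linear regression on all treated cultures, with SD taken from the regression standard error.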

SMILES	Activity (Hepatitis C virus) [%]	Selectivity index (Huh-7 [1])	Activity (Huh-7 [2]) [%]	Selectivity index (HepG2 [3])	EC50 (Hepatitis B virus [4]) [µM]	EC90 (Hepatitis B virus [4]) [µM]	CC50 (HepG2 [5]) [µM]	Selectivity index (HepG2 [6])	EC50 (Hepatitis B virus [7]) [µM]	EC90 (Hepatitis B virus [7]) [µM]
CCCCCCCCCCCCNc1nc(=O)c2c(nc(Br)n2Cc2ccc(OC)cc2)c(=O)[nH]1	47	1	47	–	–	–	–	–	–	–
CCNc1nc(=O)c2c(nc(Br)n2Cc2ccc(OC)cc2)c(=O)[nH]1	34	1.912	65	–	–	–	–	–	–	–
CCCCCCCCNc1nc(=O)c2c(nc(Br)n2COCc2ccccc2)c(=O)[nH]1	29	2.1	61	–	–	–	–	–	–	–
CNc1nc(=O)c2c(nc(Br)n2Cc2ccc(OC)cc2)c(=O)[nH]1	33	1.453	48	–	–	–	–	–	–	–
CCCCCCCCCCCCCCCCNc1nc(=O)c2c(nc(Br)n2Cc2ccc(OC)cc2)c(=O)[nH]1	70	0.043	3	–	–	–	–	–	–	–
CCCCCCCCNc1nc(=O)c2c(nc(Br)n2Cc2ccc(OC)cc2)c(=O)[nH]1	32	2.155	69	–	–	–	–	–	–	–
CCCCCCCCCCNc1nc(=O)c2c(nc(Br)n2Cc2ccc(OC)cc2)c(=O)[nH]1	53	0.604	32	–	–	–	–	–	–	–
CCCCCCCCNc1nc(=O)c2c(nc(Br)n2Cc2ccccc2)c(=O)[nH]1	78	1.06	83	34	8.4	28	286	168	1.7	6.9
COc1ccc(Cn2c(Br)nc3c(=O)nc(N)[nH]c(=O)c32)cc1	62	1.435	89	–	–	–	–	–	–	–
CCCCCCCCCCCCCCNc1nc(=O)c2c(nc(Br)n2Cc2ccc(OC)cc2)c(=O)[nH]1	64	0.532	34	–	–	–	–	–	–	–
COc1ccc(Cn2c(Br)nc3c(=O)nc(NCc4ccccc4)[nH]c(=O)c32)cc1	55	1.255	69	–	–	–	–	–	–	–
Nc1ccn([C@@H]2CS[C@H](CO)O2)c(=O)n1 [LAMIVUDINE]	–	–	–	8602	0.251	0.648	2160	44979	–	0.151
NC(=O)c1ncn([C@@H]2O[C@H](CO)[C@@H](O)[C@H]2O)n1 [RIBAVIRIN]	89	0.42	12	–	–	–	–	–	–	–

From ChEMBL document CHEMBL1141861, “Synthesis and in vitro anti-hepatitis B and C virus activities of ring-expanded ('fat') nucleobase analogues containing the imidazo[4,5-e][1,3]diazepine-4,8-dione ring system” (Bioorg Med Chem Lett, 2005)
